Experimental data published in ChEMBL document CHEMBL1152729, “Ceramides: branched alkyl chains in the sphingolipid siblings of diacylglycerol improve biological potency” (Bioorg Med Chem, 2009).

Assays:
SUP-T1 [1] = assay: Cytotoxicity against human SupT1 cells after 24 hrs by CellTiter-Blue assay; type: functional, cell-based
How it was run: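 SupT1 cells cultured in RPMI with 10% FBS and penicillin-streptomycin, then incubated 24 h with serially diluted compound from 50 mM DMSO stocks. CellTiter-Blue resazurin reduction was read at 560/590 nm and normalized to the no-drug control as percent viability. IC50s came from the fitted dose-response curve of each experiment and were averaged over three experiments ± SD.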

SUP-T1 [2] = assay: Induction of apoptosis in human SupT1 cells at 50 uM after 24 hrs using DiOC6 staining by FACS; type: functional
How it was run: (§1)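 SupT1 cells exposed to varying compound concentrations for 24 h, then collected and PBS-washed. Mitochondrial depolarization was detected by 10 μM DiOC6 staining and flow cytometry. Cells with reduced DiOC6 staining were gated as apoptotic.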

MDA-MB-231 = assay: Cytotoxicity against human MDA-MB-231 cells after 24 hrs by CellTiter-Blue assay; type: functional, cell-based; details: MDA-MB-231, 24 h
How it was run: (§2)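 MCF-7 or MDA-MB231 cells kept in DMEM with 10% FBS and penicillin-streptomycin. The cells were exposed for 24 h to serial dilutions of compound, diluted in medium at 37 °C from 50 mM DMSO stocks. Viability was read by resazurin-to-resorufin fluorescence at 560/590 nm ex/em and normalized to the no-drug control. Dose-response fits gave IC50s, averaged over three experiments ± SD.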

MCF7 = assay: Cytotoxicity against human MCF7 cells after 24 hrs by CellTiter-Blue assay; type: functional, cell-based; details: MCF7, 24 h; how it was run: as §2
SUP-T1 [3] = assay: Induction of early apoptosis in human SupT1 cells at 50 uM after 24 hrs using annexin V-FITC staining by FACS; type: functional
How it was run: (§3)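 SupT1 cells treated for 24 h at different compound concentrations, then harvested and washed in PBS. Phosphatidylserine exposure was detected by Annexin V-FITC staining and flow cytometry. Brightly stained cells were counted as apoptotic.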

SUP-T1 [4] = assay: Induction of early apoptosis in human SupT1 cells after 24 hrs using annexin V-FITC staining by FACS; type: functional, cell-based; how it was run: as §3
SUP-T1 [5] = assay: Induction of apoptosis in human SupT1 cells after 24 hrs using DiOC6 staining by FACS; type: functional, cell-based; how it was run: as §1
NHDF = assay: Cytotoxicity against NHDF after 24 hrs by CellTiter-Blue assay; type: cell-based; details: Homo sapiens
How it was run: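 Normal human dermal fibroblasts grown in fibroblast medium and treated for 24 h with serial compound dilutions. Viability was measured by resorufin fluorescence (560/590 nm ex/em) as percent of the no-drug control. IC50 was taken from the dose-response fit as a single determination.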

SK-BR-3 = assay: Cytotoxicity against human SKBR3 cells after 24 hrs by CellTiter-Blue assay; type: functional, cell-based; details: SK-BR-3, 24 h
How it was run: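 SKBR3 breast cancer cells grown in DMEM with 10% FBS and penicillin-streptomycin. The cells were treated for 24 h with serial compound dilutions made in 37 °C medium from 50 mM DMSO stocks. Resorufin fluorescence (560/590 nm ex/em) was expressed as percent of the untreated control. Curve fitting gave IC50s, with the mean of three repeats ± SD.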

SUP-T1 [6] = assay: Induction of early apoptosis in human SupT1 cells at 25 uM after 24 hrs using annexin V-FITC staining by FACS; type: functional; how it was run: as §3
SUP-T1 [7] = assay: Induction of apoptosis in human SupT1 cells at 25 uM after 24 hrs using DiOC6 staining by FACS; type: functional; how it was run: as §1

Row | Compound | IC50 (SUP-T1 [1]; Homo sapiens, SUP-T1, 24 h) | IC50 (MDA-MB-231) | IC50 (MCF7) | Activity (SUP-T1 [4]) | Activity (SUP-T1 [5]) | IC50 (NHDF) | IC50 (SK-BR-3) | also measured
1 | CCCCCCCCCCCC[C@@H](O)[C@H](CO)NC(=O)CC(CC(C)C)CC(C)C | 76.3 µM | – | – | – | – | – | – | –
2 | CCCCCCCCCCCCC/C=C/[C@@H](O)[C@H](CO)NC(C)=O (stereo in doubt; 1) | – | 35.4 µM | 45.4 µM | Dose-dependent effect | Dose-dependent effect | 66.5 µM | 49.2 µM | Activity (SUP-T1 [2]): 56.14%; IC50 (SUP-T1 [1]; sup-t1): 41.4 µM; Activity (SUP-T1 [3]): 42.33%
3 | CCCCCCCCCC/C=C/[C@@H](O)[C@H](CO)NC(=O)CC(CC(C)C)CC(C)C | 29.1 µM | – | – | – | – | – | – | –
4 | CCCCCCCCCCCCC/C=C/[C@@H](O)[C@H](CO)NC(=O)CCCCC | 48 µM | – | – | – | – | – | – | –
5 | CCCCCCCCCCC(=O)N[C@@H](CO)[C@H](O)/C=C/CC(CC(C)C)CC(C)C | 15.5 µM | 22.4 µM | 16.3 µM | Dose-dependent effect | Dose-dependent effect | 45.4 µM | 10.2 µM | Activity (SUP-T1 [6]): 66.16%; Activity (SUP-T1 [7]): 75.15%
6 | CCCCCC(=O)N[C@@H](CO)[C@H](O)/C=C/CC(CC(C)C)CC(C)C | 52.9 µM | – | – | – | – | – | – | –
